In ChEMBL document CHEMBL1255500, “Safety and pharmacokinetics of the antiorthopoxvirus compound ST-246 following repeat oral dosing in healthy adult subjects” (Antimicrob Agents Chemother, 2010):

How the values were obtained:
[1] = Half life in healthy human at 400 mg/day, po administered for 21 days measured at day 21; format: ADME, organism-based; conditions: in vivo
Outline: (§1)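 Phase I randomized, double-blind, placebo-controlled escalating multiple-dose study; 8 nonfasting healthy adults per dose group, one oral dose daily within 30 min after a standard light meal (400 to 450 cal, ~25% fat) for 21 days. Plasma was sampled serially on days 1, 6 and 21 (72 h after the last dose) and stored at −70°C. ST-246 was measured by validated LC-MS/MS with an analog internal standard (plasma range 50 to 4,000 ng/ml). Parameters (AUCtau, Cmax, Tmax, t1/2) came from noncompartmental analysis.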

Homo sapiens [2] = assay: Toxicity in healthy human assessed as incidence of nausea at 250 mg/day, po administered for 21 days; format: organism-based; conditions: in vivo, 504 h
Outline: (§2)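 Randomized, double-blind, placebo-controlled escalating study; 8 active and 2 placebo subjects per dose group, oral daily dosing after a standard light meal for 21 days. Safety was followed through adverse event reporting, vital signs, physical exam, hematology, blood chemistry, urinalysis and ECGs, with clinic visits at weeks 1 to 3. Laboratory AEs were graded by DAIDS criteria. Results are the number and percentage of subjects reporting each treatment-emergent AE.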

Homo sapiens [3] = assay: Toxicity in healthy human assessed as incidence of treatment-emergent adverse events at 250 mg/day, po administered for 21 days; format: organism-based; conditions: in vivo, 504 h; outline: as §2
Homo sapiens [4] = assay: Toxicity in healthy human assessed as incidence of treatment-emergent adverse events at 800 mg/day, po administered for 21 days; format: organism-based; conditions: in vivo, 504 h; outline: as §2
[5] = AUC in healthy human at 800 mg/day, po administered for 21 days measured at day 6; format: ADME, organism-based; conditions: plasma
Outline: (§3)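 Healthy adult volunteers, 8 per dose group, in the nonfasted state. Each took one oral dose daily for 21 days, within 30 min after a standard light meal (400 to 450 cal, ~25% fat). Venous blood was drawn predose and postdose on days 1, 6 and 21. Plasma was stored at −70°C and assayed by validated LC-MS/MS with an analog internal standard (range 50 to 4,000 ng/ml). AUCtau and Cmax were obtained by noncompartmental analysis.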

Homo sapiens [6] = assay: Toxicity in healthy human assessed as incidence of dry mouth at 400 mg/day, po administered for 21 days; format: organism-based; conditions: in vivo, 504 h; outline: as §2
[7] = Tmax in healthy human at 250 to 800 mg/day, po administered for 21 days measured at day 1; format: ADME, organism-based; conditions: in vivo; outline: as §1
Homo sapiens [8] = assay: Toxicity in healthy human assessed as incidence of fatigue at 250 mg/day, po administered for 21 days; format: organism-based; conditions: in vivo, 504 h; outline: as §2
[9] = Cmax in healthy human at 400 mg/day, po administered for 21 days measured at day 1; format: ADME, organism-based; set-up: dose 400 mg/day, route oral; conditions: in vivo; outline: as §3
[10] = AUC in healthy human at 250 mg/day, po administered for 21 days measured at day 6; format: ADME, organism-based; conditions: plasma; outline: as §3
Homo sapiens [11] = assay: Toxicity in healthy human assessed as incidence of fatigue at 800 mg/day, po administered for 21 days; format: organism-based; conditions: in vivo, 504 h; outline: as §2
Homo sapiens [12] = assay: Toxicity in healthy human assessed as incidence of somnolence at 400 mg/day, po administered for 21 days; format: organism-based; conditions: in vivo, 504 h; outline: as §2
Homo sapiens [13] = assay: Toxicity in healthy human assessed as incidence of flatulence at 400 mg/day, po administered for 21 days; format: organism-based; conditions: in vivo, 504 h; outline: as §2
Homo sapiens [14] = assay: Toxicity in healthy human assessed as incidence of headache at 400 mg/day, po administered for 21 days; format: organism-based; conditions: in vivo, 504 h; outline: as §2
[15] = Half life in healthy human at 800 mg/day, po administered for 21 days measured at day 21; format: ADME, organism-based; conditions: in vivo; outline: as §1
[16] = AUC in healthy human at 800 mg/day, po administered for 21 days measured at day 21; format: ADME, organism-based; conditions: plasma; outline: as §3
[17] = Cmax in healthy human at 800 mg/day, po administered for 21 days measured at day 1; format: ADME, organism-based; set-up: dose 800 mg/day, route oral; conditions: in vivo; outline: as §3
[18] = AUC in healthy human at 400 mg/day, po administered for 21 days measured at day 21; format: ADME, organism-based; set-up: dose 400 mg/day, route oral; conditions: plasma; outline: as §1
Homo sapiens [19] = assay: Toxicity in healthy human assessed as incidence of nausea at 400 mg/day, po administered for 21 days; format: organism-based; conditions: in vivo, 504 h; outline: as §2
Homo sapiens [20] = assay: Toxicity in healthy human assessed as incidence of somnolence at 800 mg/day, po administered for 21 days; format: organism-based; conditions: in vivo, 504 h; outline: as §2
Homo sapiens [21] = assay: Toxicity in healthy human assessed as incidence of headache at 250 mg/day, po administered for 21 days; format: organism-based; conditions: in vivo, 504 h; outline: as §2
Homo sapiens [22] = assay: Toxicity in healthy human assessed as incidence of urticaria at 800 mg/day, po administered for 21 days; format: organism-based; conditions: in vivo, 504 h; outline: as §2
Homo sapiens [23] = assay: Toxicity in healthy human assessed as incidence of headache at 800 mg/day, po administered for 21 days; format: organism-based; conditions: in vivo, 504 h; outline: as §2
Homo sapiens [24] = assay: Toxicity in healthy human assessed as incidence of urticaria at 250 mg/day, po administered for 21 days; format: organism-based; conditions: in vivo, 504 h; outline: as §2
Homo sapiens [25] = assay: Toxicity in healthy human assessed as incidence of urticaria at 400 mg/day, po administered for 21 days; format: organism-based; conditions: in vivo, 504 h; outline: as §2
[26] = AUC in healthy human at 400 mg/day, po administered for 21 days measured at day 1; format: ADME, organism-based; conditions: plasma; outline: as §1
[27] = Tmax in healthy human at 250 to 800 mg/day, po administered for 21 days measured at day 6; format: ADME, organism-based; conditions: in vivo; outline: as §1
[28] = Cmax in healthy human at 400 mg/day, po administered for 21 days measured at day 21; format: ADME, organism-based; conditions: in vivo; outline: as §1
Homo sapiens [29] = assay: Toxicity in healthy human assessed as incidence of flatulence at 250 mg/day, po administered for 21 days; format: organism-based; conditions: in vivo, 504 h; outline: as §2
Homo sapiens [30] = assay: Toxicity in healthy human assessed as incidence of fatigue at 400 mg/day, po administered for 21 days; format: organism-based; conditions: in vivo, 504 h; outline: as §2
Homo sapiens [31] = assay: Toxicity in healthy human assessed as incidence of somnolence at 250 mg/day, po administered for 21 days; format: organism-based; conditions: in vivo, 504 h; outline: as §2
[32] = Cmax in healthy human at 800 mg/day, po administered for 21 days measured at day 6; format: ADME, organism-based; set-up: dose 800 mg/day, route oral; conditions: in vivo; outline: as §3
[33] = Half life in healthy human at 250 mg/day, po administered for 21 days measured at day 21; format: ADME, organism-based; conditions: in vivo
Outline: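 Healthy nonfasted volunteers took one oral dose daily for 21 days after a standard light meal. Plasma was sampled for 72 h after the last dose on day 21 (days 21 to 24) and quantified by validated LC-MS/MS. Terminal t1/2 was derived noncompartmentally from the observed elimination rate constant (λz), and mean and median were given.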

Homo sapiens [34] = assay: Toxicity in healthy human assessed as incidence of nausea at 800 mg/day, po administered for 21 days; format: organism-based; conditions: in vivo, 504 h; outline: as §2
[35] = Tmax in healthy human at 250 to 800 mg/day, po administered for 21 days measured at day 21; format: ADME, organism-based; conditions: in vivo; outline: as §1
Homo sapiens [36] = assay: Toxicity in healthy human assessed as incidence of dry mouth at 800 mg/day, po administered for 21 days; format: organism-based; conditions: in vivo, 504 h; outline: as §2
Homo sapiens [37] = assay: Toxicity in healthy human assessed as incidence of dry mouth at 250 mg/day, po administered for 21 days; format: organism-based; conditions: in vivo, 504 h; outline: as §2
[38] = Cmax in healthy human at 400 mg/day, po administered for 21 days measured at day 6; format: ADME, organism-based; set-up: dose 400 mg/day, route oral; conditions: in vivo; outline: as §3
[39] = Cmax in healthy human at 250 mg/day, po administered for 21 days measured at day 1; format: ADME, organism-based; set-up: dose 250 mg/day, route oral; conditions: in vivo; outline: as §3
Homo sapiens [40] = assay: Toxicity in healthy human assessed as incidence of flatulence at 800 mg/day, po administered for 21 days; format: organism-based; conditions: in vivo, 504 h; outline: as §2
[41] = AUC in healthy human at 400 mg/day, po administered for 21 days measured at day 6; format: ADME, organism-based; conditions: plasma; outline: as §3
[42] = AUC in healthy human at 250 mg/day, po administered for 21 days measured at day 21; format: ADME, organism-based; conditions: plasma; outline: as §3
[43] = Cmax in healthy human at 250 mg/day, po administered for 21 days measured at day 6; format: ADME, organism-based; set-up: dose 250 mg/day, route oral; conditions: in vivo; outline: as §3
[44] = AUC in healthy human at 250 mg/day, po administered for 21 days measured at day 1; format: ADME, organism-based; conditions: plasma; outline: as §1
Homo sapiens [45] = assay: Toxicity in healthy human assessed as incidence of abnormal eye sensation at 250 mg/day, po administered for 21 days; format: organism-based; conditions: in vivo, 504 h; outline: as §2
[46] = AUC in healthy human at 800 mg/day, po administered for 21 days measured at day 1; format: ADME, organism-based; conditions: plasma; outline: as §3
Homo sapiens [47] = assay: Toxicity in healthy human assessed as incidence of abnormal eye sensation at 800 mg/day, po administered for 21 days; format: organism-based; conditions: in vivo, 504 h; outline: as §2
Homo sapiens [48] = assay: Toxicity in healthy human assessed as incidence of abnormal eye sensation at 400 mg/day, po administered for 21 days; format: organism-based; conditions: in vivo, 504 h; outline: as §2

Compound: O=C(NN1C(=O)[C@@H]2[C@@H]3C=C[C@@H]([C@H]4C[C@@H]34)[C@@H]2C1=O)c1ccc(C(F)(F)F)cc1 [TECOVIRIMAT]
- half-life [1]: 19.8 h
- Activity (Homo sapiens [2]): 0%
- Activity (Homo sapiens [3]): 75%
- Activity (Homo sapiens [4]): 62.5%
- AUC at 504 h [5]: 23400 ng·h/mL
- Activity (Homo sapiens [6]): 0%
- Tmax [7]: 2.88 h
- Activity (Homo sapiens [8]): 12.5%
- Cmax [9]: 1390 ng/mL
- AUC at 504 h [10]: 11900 ng·h/mL
- Activity (Homo sapiens [11]): 0%
- Activity (Homo sapiens [12]): 0%
- Activity (Homo sapiens [13]): 0%
- Activity (Homo sapiens [14]): 0%
- half-life [15]: 20.7 h
- AUC at 504 h [16]: 22700 ng·h/mL
- Cmax [17]: 2280 ng/mL
- AUC at 504 h [18]: 16200 ng·h/mL
- Activity (Homo sapiens [19]): 0%
- Activity (Homo sapiens [20]): 12.5%
- Activity (Homo sapiens [21]): 37.5%
- Activity (Homo sapiens [22]): 0%
- Activity (Homo sapiens [23]): 25%
- Activity (Homo sapiens [24]): 0%
- Activity (Homo sapiens [25]): 0%
- AUC at 504 h [26]: 13100 ng·h/mL
- Tmax [27]: 2.63 h
- Cmax [28]: 1460 ng/mL
- Activity (Homo sapiens [29]): 0%
- Activity (Homo sapiens [30]): 0%
- Activity (Homo sapiens [31]): 0%
- Cmax [32]: 2340 ng/mL
- half-life [33]: 18.8 h
- Activity (Homo sapiens [34]): 12.5%
- Tmax [35]: 2.67 h
- Activity (Homo sapiens [36]): 12.5%
- Activity (Homo sapiens [37]): 0%
- Cmax [38]: 1300 ng/mL
- Cmax [39]: 985 ng/mL
- Activity (Homo sapiens [40]): 25%
- AUC at 504 h [41]: 15400 ng·h/mL
- AUC at 504 h [42]: 10100 ng·h/mL
- Cmax [43]: 1210 ng/mL
- AUC at 504 h [44]: 9100 ng·h/mL
- Activity (Homo sapiens [45]): 0%
- AUC at 504 h [46]: 21000 ng·h/mL
- Activity (Homo sapiens [47]): 12.5%
- Activity (Homo sapiens [48]): 0%
